# Assay outcomes: PubChem, several laboratories
# Compounds with a hit are over-represented: about 3.6% of the library has one in this group of screens.
# ATG4B inhibitor – ATG4B (human) cysteine protease inhibition | ATG4B cleavage of LC3-PLA2, NBD-HPC fluorescence, 1 h | Q9Y4P1 | inhibition, % at 8.33 µM | actives 0.51% (n = 340,000); in the data active means inhibition above about 40%
# GRIN3A LBD mod – modulates the human NR3A ligand-binding domain. actives 2.5% (n = 340,000). NR3A LBD differential scanning fluorimetry, Tm shift; 0% = protein alone, 100% = glycine-bound protein. Tm shift relative to glycine control, % at 25 µM;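 active means melting temperature shift of at least 10% of the positive control shift, at one fixed dose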
# SENP1 inh – blocks the human SENP1 SUMO protease catalytic domain; recombinant SENP1 catalytic domain, CyPet-SUMO1-YPet FRET cleavage; Q9P0U3; AID 624204; actives 0.21% (n = 360,000); inhibition, % at 10 µM;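 active means inhibition at least 30% at 10 µM, raw YFP signal under a set limit, fluorescence ratio 0.5 to 1.5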;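 further: 0% = enzyme with DMSO and 100% = no enzyme wells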
# Target sequence (Q9P0U3 419-644 limits assumed): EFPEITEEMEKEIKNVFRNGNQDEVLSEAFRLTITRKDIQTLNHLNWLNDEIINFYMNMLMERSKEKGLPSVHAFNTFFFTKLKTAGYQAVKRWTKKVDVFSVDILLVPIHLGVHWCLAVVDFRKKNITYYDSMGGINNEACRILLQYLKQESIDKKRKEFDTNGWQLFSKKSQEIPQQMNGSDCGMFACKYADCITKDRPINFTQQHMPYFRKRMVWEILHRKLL
#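 Test system: human SENP1 catalytic domain; medium: Tris pH 8 buffer plus EDTA, NaCl, BME, BSA, NP40, catalase; incubation: 50 min reaction at room temperature; technique: FRET, CFP and YFP emission; controls: no-enzyme low control and enzyme-plus-DMSO high control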
# NadD inh – blocks S. aureus nicotinate mononucleotide adenylyltransferase. purified NadD enzyme, colorimetric absorbance read-out. inhibition, % at 20 µM. actives 0.78% (n = 360,000). AID 602399; in the data active means inhibition above about 26%
# UCH37 inh – human UCH37 deubiquitinating enzyme inhibition; Q9Y5K5; purified proteasome/UCH37, Ub-AMC cleavage fluorescence; inhibition, % (no concentration beside the values); actives 0.33% (n = 330,000); AID 588478;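 active means mean inhibition over replicate wells above about 20%, limit read from the data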;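 further: 0% = compound-free wells with enzyme and 100% = wells lacking proteasome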
# Target sequence (Q9Y5K5 whole entry, looked up): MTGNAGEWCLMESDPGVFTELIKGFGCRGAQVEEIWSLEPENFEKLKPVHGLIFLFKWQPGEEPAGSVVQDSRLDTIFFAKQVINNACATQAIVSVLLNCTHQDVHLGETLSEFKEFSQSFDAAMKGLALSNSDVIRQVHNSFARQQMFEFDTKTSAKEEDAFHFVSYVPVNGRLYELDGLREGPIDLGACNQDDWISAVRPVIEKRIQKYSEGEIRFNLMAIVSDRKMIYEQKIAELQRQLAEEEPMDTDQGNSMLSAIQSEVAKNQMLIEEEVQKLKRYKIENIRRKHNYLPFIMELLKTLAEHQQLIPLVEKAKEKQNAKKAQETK
#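 system = Proteasome-associated human UCH37 deubiquitinase | amount = 0.15 nM proteasome as dispensed | medium = pH 7.4 Tris-HCl (50 mM) with ovalbumin, ATP-MgCl2, DTT | incubation = 30 min preincubation with enzyme, 25 min cleavage at room temperature | detection = AMC fluorescence 355/460 nm | read-out basis = percent inhibition | controls = no-proteasome and no-compound wells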
# * hit, by the source's call; · = no result given.
SMILES,ATG4B inhibitor,GRIN3A LBD mod,SENP1 inh,NadD inh,UCH37 inh
Cc1ccc(S(=O)(=O)Nc2ccc3cc([N+](=O)[O-])ccc3c2[N+](=O)[O-])cc1,-3.7,2.7,53.0*,7.0,10.1
C#Cc1ccc(C(=O)Nc2ccc(N3CCC(C)CC3)c(C(N)=O)c2)cc1,-6.7,27.3*,4.6,13.9,1.8
O=C1C=CC(=O)c2c(O)c(N3CCN(CCO)CC3)c(Cl)c(O)c21,31.4,-4.4,-4.9,49.6*,·
Cc1ccc(NC2=C(NC(=O)c3ccccc3)C(=O)c3ccccc3C2=O)cc1Cl,-3.8,20.2*,-0.8,1.5,18.7
COc1ccc(/C=N/NC(=O)c2[nH]c3ccc(Br)cc3c2-c2ccccc2)cc1,-3.8,18.2*,0.7,26.9,·
COc1ccc(/C=C2\CCCC3C2=NN(C(=O)c2scnc2C)C3c2ccc(OC)c(OC)c2)cc1OC (stereo not given),2.0,11.2*,-7.1,-0.2,-186.2
Cc1ccc(C=NNc2cn[nH]c(=O)c2Cl)cc1,·,·,·,·,-29.5
O=C(Cc1nnc(NC(=O)Nc2ccc(F)cc2)s1)Nc1ccccc1,4.4,25.4*,-3.5,0.1,3.0
Oc1c(Br)cc(Br)cc1C=NCc1ccc(F)cc1,73.8*,-0.2,-24.9,5.9,5.3
O=S(=O)(c1ccc2ccccc2c1)N1CCN(C(=S)Nc2ccc(F)c(Cl)c2)CC1,6.8,19.2*,1.9,14.0,2.5
CCC(=O)Nc1ccc2c(c1)C(=O)c1ccccc1C2=O,-8.1,-1.1,2.7,-7.7,3.9
Cc1ccc2[nH]c(C)c(/C=N/Nc3nc4ccccc4s3)c2c1,-10.1,24.3*,-7.2,20.2,·
CCOc1ccc(NC2=CC(=O)C(=O)c3ccccc32)cc1,-6.2,0.3,0.0,7.8,·
CCOc1ccccc1C(=O)NN1C(=O)C2CCCCC2C1=O (stereo not given),-1.0,22.5*,1.1,-5.4,2.3
CCOc1ccc(CCNC(=O)C2CCCN(c3nnc(-n4cccc4)s3)C2)cc1OCC (stereo not given),-9.3,39.2*,-0.8,1.5,-0.9
Cc1cccc(C(=O)Nc2ccc(S(=O)(=O)Nc3nc(C)cc(C)n3)cc2)c1,-7.2,12.6*,0.8,-1.4,4.2
O=C1NC(c2cccc(OCc3ccccc3)c2)Nc2ccccc21 (stereo not given),4.2,12.6*,1.4,-3.8,·
CCOC(=O)c1cc2c(=Cc3ccc(N(C)C)cc3)c3ccccc3n2[n+]1C,21.8,-14.8,43.7,0.2,·
Cn1c(=O)c2[nH]c(SCCN3CCOCC3)nc2n(C)c1=S,3.1,-1.6,2.2,4.6,4.9
Brc1csc(/C=N/Nc2nc3ccccc3s2)c1,18.5,21.8*,-4.5,11.9,·
Oc1c(Cl)cc(Cl)c2cccnc12,-3.5,-0.4,2.7,6.7,2.2
Cc1ccccc1NC(=O)N(O)C1(C#N)CCCCC1,-0.1,15.4*,0.0,-3.0,·
COc1ccc(S(=O)(=O)N2CCSC2c2ccc(N)cc2)cc1 (stereo not given),1.2,10.5*,2.0,-1.3,0.8
Cc1ccc(N2CCN(N=Cc3ccccc3)CC2)cc1,·,·,·,·,-0.3
CC(Cn1nc([N+](=O)[O-])cc1C)=NNC(=O)COc1ccc(Cl)cc1Cl,·,·,·,·,2.9
SMILES,ATG4B inhibitor,GRIN3A LBD mod,SENP1 inh,NadD inh,UCH37 inh
Cc1ccc2c(c1Br)C(=NN1C(=O)c3ccccc3C1=O)C(=O)N2,·,·,·,·,-1.2
O=C1/C(=C\c2cccc(O)c2)SC(=S)N1Cc1ccccc1,8.6,4.7,3.7,-6.1,3.5
CCC(=O)Nc1ccc(C(=O)NNC(=O)COc2cc(C)ccc2C)cc1,-9.6,1.4,0.6,1.7,4.0
O=C(Nc1ccncc1)Nc1cccc(C(F)(F)F)c1,-4.0,14.4*,0.0,-10.1,1.6
O=C(Nc1ccc(Cl)c(Cl)c1)c1ccc(Cl)c(Cl)c1,-2.5,42.0*,1.4,8.7,·
Cc1onc(-c2ccccc2Cl)c1C(=O)OCC(=O)N1CCC(C)CC1,0.5,9.2,0.6,-7.0,1.4
O=[N+]([O-])c1cccc(C=NNC2=NS(=O)(=O)c3ccccc32)c1,·,·,·,·,11.6
COc1cccc(/C=C2\CCc3ccccc3C2=O)c1,23.0,22.2*,2.9,-14.1,2.3
C[C@H]1CCCCO[C@@H](CN(C)S(=O)(=O)c2ccc(F)cc2)[C@@H](C)CN([C@@H](C)CO)C(=O)c2cc(NC(=O)Nc3ccc4c(c3)OCO4)ccc2O1,·,·,-0.2,8.4,·
CCCc1c(C(=O)N/N=C/c2cccc(OCc3ccc(F)cc3)c2)nnn1-c1nonc1N,5.1,35.0*,-1.6,27.6,·
COc1ccc(-c2cccc(C3CC=CC4C3C(=O)N(Cc3ccccc3)C4c3ccc(OC)c(Cl)c3)c2)cc1 (stereo not given),7.2,1.4,1.9,18.8,-2.6
O=C(Nc1ccc(Cl)cc1)Nc1ccc2c(c1)N1CCN=C1S2,-4.7,13.6*,-0.6,14.8,1.6
CC(=O)NN=c1sc2ccccc2n1C,·,·,·,·,2.0
Nc1c(-c2ccccc2)c(CSc2nc3ccccc3[nH]2)nn1-c1ccc(Cl)cc1,38.5,-4.3,1.5,7.5,2.0
CCCN(CCC)CCCNC(=O)c1cc2c(=O)[nH]c3ccccc3c2n1C,-10.6,-0.6,-1.8,-9.8,-11.3
O=C(NN=Cc1c(O)ccc2ccccc12)c1ccc(S(=O)(=O)N2CCCCC2)cc1,·,·,·,·,-161.8
NC(=O)c1cccc(-c2cc(Nc3ccc(OC(F)(F)F)cc3)ncn2)c1,9.1,25.1*,0.6,-6.8,-2.9
O=C(C1=C(O)/C(=C/c2ccc(O)cc2)CCC1)C(F)(F)F,-4.1,12.3*,-41.9,2.3,1.6
O=C(NCCc1ccncc1)Nc1ccc(Cl)cc1,-3.9,-3.6,-0.7,1.2,2.9
CN(C)CCCNc1cc(C(C)(C)C)nc2c(-c3ccc(Cl)cc3)cnn12,7.1,-0.9,0.9,-10.7,-221.7
CC(=NNc1ccc(Cl)cc1)c1c(O)cc(C)oc1=O,·,·,·,·,0.2
CC(=NNC(=O)c1nnn(-c2nonc2N)c1CSc1ccc(Cl)cc1)c1cccnc1,·,·,·,·,1.2
COc1ccc(N2CCN(C(c3ccccc3)c3nnnn3C(C)(C)C)CC2)cc1 (stereo not given),·,·,1.5,-5.3,·
Cc1ccccc1OCC(=O)NN=C1CC(=O)CC(C)(C)C1,·,·,·,·,1.3
Cc1ccc(NS(=O)(=O)c2cccc(C(=O)NN=Cc3c(C)nn(-c4ccccc4)c3N3CCCC3)c2)c(C)c1,·,·,·,·,-81.2
SMILES,ATG4B inhibitor,GRIN3A LBD mod,SENP1 inh,NadD inh,UCH37 inh
CN(C(=O)c1cccc(NC(=O)Cc2ccc(NC(=O)C3CCCN(C(=O)CCc4ccccc4)C3)cc2)c1)C1CCCC1 (stereo not given),-13.4,0.9,2.0,5.3,·
CCSc1nsc(NC(=O)Nc2cccc(F)c2)n1,6.0,31.9*,0.6,-7.5,·
CSc1ccc(/C=N/NC(=O)CNc2ccc3ccccc3c2)cc1,-9.1,21.1*,-15.9,4.9,·
CC(=NNS(=O)(=O)c1ccc(Cl)c([N+](=O)[O-])c1)c1cc2ccccc2o1,·,·,·,·,4.5
CCC(=NNC(=O)COc1ccccc1OC)C(CC)=NNC(=O)COc1ccccc1OC,·,·,·,·,1.9
O=C(NN=Cc1ccc([N+](=O)[O-])o1)c1ccc2c(c1)OCO2,·,·,·,·,10.8
CC(C)C=NNc1nc(-c2ccc(Br)cc2)cs1,·,·,·,·,0.4
CC(C)(C)c1ccc(O)c(C=NO)c1,·,·,·,·,0.7
